NPY-Y2 PAM-ag: potentiates or activates human NPY-Y2 receptor; activation, % at 3.6 µM; actives 0.45% (n = 220,000); P49146; cells expressing NPY-Y2, potentiator/agonist read-out; AID 1359; in the data active = activation above about 27%;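 note: cells stimulated with NPY near EC25 plus isoproterenol at EC100; 0% = vehicle plus submaximal agonist and 100% = vehicle plus saturating agonist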
Target sequence (P49146 whole entry, looked up): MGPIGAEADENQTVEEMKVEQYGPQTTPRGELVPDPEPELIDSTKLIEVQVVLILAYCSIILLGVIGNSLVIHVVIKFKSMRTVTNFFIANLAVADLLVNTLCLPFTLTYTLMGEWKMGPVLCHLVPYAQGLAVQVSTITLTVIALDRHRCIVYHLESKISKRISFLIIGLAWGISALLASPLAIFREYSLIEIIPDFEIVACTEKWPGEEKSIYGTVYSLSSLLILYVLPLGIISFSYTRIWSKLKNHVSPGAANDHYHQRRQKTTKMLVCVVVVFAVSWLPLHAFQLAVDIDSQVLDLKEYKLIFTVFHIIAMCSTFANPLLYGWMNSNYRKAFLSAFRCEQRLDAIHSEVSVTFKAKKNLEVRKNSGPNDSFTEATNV
RAM network inh: yeast RAM network inhibition; actives 1.8% (n = 190,000); inhibition, % at 50 µM; S. cerevisiae dse1pr::URA3 reporter, 5-FOA growth OD615, 2 d; analog-sensitive cbk1-as2 kinase mutant strain;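 active = inhibition above a set limit, 3 SD over mean compound inhibition, cut at about 8.4% in these data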;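 note: 0% = DMSO-only wells with no growth and 100% = 10 µM 1-NA-PP1 full growth; inhibition rescues growth on 5-FOA so higher OD means more RAM inhibition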
NPY Y2 blocker: blocks the human neuropeptide Y Y2 receptor. inhibition, % at 2.7 µM. AID 793. actives 0.99% (n = 140,000). NPY-Y2 expressing cells, antagonist mode. P49146;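 note: 0% = vehicle with agonist challenge and 100% = reference antagonist with challenge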
NPY-Y1 PAM-ag: potentiates or activates human NPY-Y1 receptor; NPY-Y1 expressing cells, potentiator/agonist activation; activation, % at 3.6 µM; actives 0.37% (n = 220,000); AID 1304; in the data active = activation above about 33%, passing the limit was not always enough;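 note: cells stimulated with NPY at EC10 then isoproterenol at EC100; 0% = low agonist plus stimulus and 100% = saturating agonist plus stimulus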
WT yeast gro inh: growth inhibition of WT yeast, mitochondrial fusion screen; mitochondrial fusion phenotypic screen, WT strain; inhibition, % at 10 µM; actives 2.1% (n = 190,000); AID 1362; in the data active = inhibition above about 58%; tested in S. cerevisiae
NPY Y1 blocker: antagonists of human neuropeptide Y receptor Y1; HEK293-CNG Y1 cells, membrane potential fluorescence; NPY at EC95, then isoproterenol; inhibition, % at 3.6 µM; actives 1% (n = 200,000);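 active = inhibition above the campaign mean inhibition of all tested compounds plus 3 SD, cut at about 20% in these data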;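 note: 0% = DMSO wells given NPY plus isoproterenol and 100% = isoproterenol alone without NPY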
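material = HEK293 cells with Y1 receptor plus CNG channel | also added = NPY 25 nM then isoproterenol 1 µM plus Ro 20-1724 25 µM | schedule = dye 3 h, compound 60 min room temperature, stimulation 45 min | measured by = membrane potential fluorescence | benchmarks = high control isoproterenol alone, low control NPY with isoproterenol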
NPY1 antag conf: confirmation of human neuropeptide Y receptor Y1 antagonists | actives 21% (n = 1,200) | shares compounds with NPY Y1 blocker | inhibition, % at 3.6 µM | AID 1254 | HEK293-CNG NPY-Y1, membrane potential fluorescence, cAMP; NPY challenge against isoproterenol-raised cAMP; in the data active = inhibition above about 20%;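 note: 0% = vehicle with agonist plus stimulus and 100% = stimulus alone without agonist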
NPY2 antag ctr: human NPY-Y2 antagonism in NPY-Y1 counter-screen; actives 28% (n = 1,200); HEK293 NPY-Y2 CNG membrane potential fluorescence; cells given NPY, then isoproterenol; AID 1255; shares compounds with NPY Y1 blocker; inhibition, % at 3.6 µM;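 note: 0% = DMSO with agonist challenge and 100% = reference antagonist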
* hit, by the source's call. In the library only some 4.9% were active in any assay of this set; here they are far more common. Cut-off read from the data, not from the text of the source, unless noted: active = inhibition above about 17%; inactive = the rest.

Screening O=C(C1CCC(CNS(=O)(=O)c2ccc(F)cc2)CC1)N1CCOCC1 (configuration not stated) returned NPY-Y2 PAM-ag -15.0, RAM network inh 0.9, NPY-Y1 PAM-ag 14.0, WT yeast gro inh 2.0 and NPY Y1 blocker -1.6.
C[C@]1(C(=O)NCc2cc(F)cc(C(F)(F)F)c2)C=C[C@@H](Cc2ccccc2)N1C(=O)c1ccccc1 was read as NPY-Y2 PAM-ag 14.8, RAM network inh 5.3, NPY Y2 blocker 3.5, NPY-Y1 PAM-ag -0.8, WT yeast gro inh 52.1 and NPY Y1 blocker -6.0.
CSc1ccc(C2c3[nH]c4ccccc4c3CCN2C(=O)c2cc(C)n(C)n2)cc1 (configuration not stated) was read as NPY-Y2 PAM-ag -25.9, RAM network inh 5.3, NPY-Y1 PAM-ag -13.1, WT yeast gro inh 44.9, NPY Y1 blocker 27.1*, NPY1 antag conf 14.6 and NPY2 antag ctr 41.1*.
For Cc1ccc(S(=O)(=O)Nc2cc(C)nn2-c2ccccc2)cc1 the results were NPY-Y2 PAM-ag 7.1, RAM network inh 1.1, NPY Y2 blocker 1.8, NPY-Y1 PAM-ag -11.1, WT yeast gro inh -0.7, NPY Y1 blocker 33.0*, NPY1 antag conf -1.5 and NPY2 antag ctr -0.8.
Screening O=C1NNC(=O)C2C3C=CC(C4CC34)C12 (configuration not stated) returned NPY-Y2 PAM-ag 5.0, RAM network inh 0.3, NPY Y2 blocker 0.4, NPY-Y1 PAM-ag -18.9, WT yeast gro inh 5.7 and NPY Y1 blocker 2.2.
`CCOC(=O)CSc1nc(C(C)C)nc2sc(C)c(C)c12` gave NPY-Y2 PAM-ag -36.4, RAM network inh 4.1, NPY-Y1 PAM-ag -42.6, WT yeast gro inh 11.7, NPY Y1 blocker 23.0*, NPY1 antag conf 39.0* and NPY2 antag ctr 41.0*.
Cc1ccc(C(C(=O)NC2CCCC2)N(Cc2ccc3c(c2)OCO3)C(=O)c2snc(C(N)=O)c2N)cc1 (configuration not stated) was read as NPY-Y2 PAM-ag 6.4 and NPY-Y1 PAM-ag -6.7.
For Fc1ccc(C2CC(c3cccs3)=NN2C(=S)Nc2ccccc2)cc1 (configuration not stated) the results were NPY-Y2 PAM-ag 6.2, RAM network inh 4.9, NPY Y2 blocker -4.4, NPY-Y1 PAM-ag -11.4, WT yeast gro inh 20.5 and NPY Y1 blocker 0.4.
Screening CCCCOc1ccc(C(=O)OC(C)CN(C)C)cc1 (configuration not stated) returned NPY-Y2 PAM-ag -34.0, RAM network inh -0.2, NPY Y2 blocker 11.3, NPY-Y1 PAM-ag -30.7, WT yeast gro inh 2.4, NPY Y1 blocker 24.0*, NPY1 antag conf 5.6 and NPY2 antag ctr 9.4.
COc1ccc(N(C(=O)C2CCCCC2)S(=O)(=O)c2cccc3cccnc23)cc1 was read as NPY-Y2 PAM-ag -7.4, RAM network inh 6.7, NPY-Y1 PAM-ag -1.7, WT yeast gro inh 24.1, NPY Y1 blocker 31.1*, NPY1 antag conf 21.4* and NPY2 antag ctr 6.9.
Cc1ccc2nc3c(c(C(=O)O)c2c1)CCC3 was read as NPY-Y2 PAM-ag -1.7, RAM network inh 2.6, NPY Y2 blocker 7.7, NPY-Y1 PAM-ag -38.3, WT yeast gro inh -11.5, NPY Y1 blocker 22.1*, NPY1 antag conf 4.7 and NPY2 antag ctr 10.6.
Clc1ccc(-c2c[n+](Cc3ccc(Cl)cc3Cl)c3n2CCCCC3)cc1 was read as NPY-Y2 PAM-ag -12.1 and NPY-Y1 PAM-ag -15.9.
`COc1cccc(-c2cc(C(=O)N3CCN(C(c4ccccc4)c4ccccc4)CC3)no2)c1` gave NPY-Y2 PAM-ag -6.3, RAM network inh 2.9, NPY Y2 blocker 6.8, NPY-Y1 PAM-ag -31.1, WT yeast gro inh 6.4, NPY Y1 blocker 23.6*, NPY1 antag conf 6.5 and NPY2 antag ctr 7.6.
For CCN1C(=O)/C(=C2/C=Cc3ccccc3N2C)OC1=S the results were NPY-Y2 PAM-ag 4.8, RAM network inh 2.7, NPY Y2 blocker 5.3, NPY-Y1 PAM-ag 6.6, WT yeast gro inh -14.7 and NPY Y1 blocker -4.6.
Screening Cc1cccc2cc(CN(Cc3ccccc3)C(=S)NCCCN(C)C)c(=O)[nH]c12 returned NPY-Y2 PAM-ag -27.5, RAM network inh 0.5, NPY-Y1 PAM-ag -62.2, WT yeast gro inh 2.8, NPY Y1 blocker 28.2*, NPY1 antag conf 8.2 and NPY2 antag ctr 14.5.
O=C(c1cc(-c2cccs2)on1)N1CCN(C(c2ccccc2)c2ccccc2)CC1 was read as NPY-Y2 PAM-ag 1.5, RAM network inh 2.3, NPY Y2 blocker 1.1, NPY-Y1 PAM-ag -4.9, WT yeast gro inh 3.0 and NPY Y1 blocker 2.6.
`CSc1cc(-c2ccccc2)n(Cc2ccc(Cl)cc2Cl)c(=O)c1C#N` gave NPY-Y2 PAM-ag -10.6, RAM network inh 4.1, NPY Y2 blocker 1.6, NPY-Y1 PAM-ag -13.0, WT yeast gro inh -22.4, NPY Y1 blocker 24.3*, NPY1 antag conf 0.0 and NPY2 antag ctr 2.0.
`O=C(C[n+]1cc(-c2ccccc2)n2c1CCCCC2)c1ccc(Cl)cc1` gave NPY-Y2 PAM-ag -12.3, RAM network inh 3.8, NPY Y2 blocker 16.2, NPY-Y1 PAM-ag -55.6, WT yeast gro inh 12.2, NPY Y1 blocker 36.8*, NPY1 antag conf 25.2* and NPY2 antag ctr 21.8*.
For O=C(NC(=S)Nc1ccc(CN2CCCCC2)cc1)c1cccc(OCc2ccccc2)c1 the results were NPY-Y2 PAM-ag -56.8, RAM network inh -2.2, NPY-Y1 PAM-ag -52.6, WT yeast gro inh 71.7*, NPY Y1 blocker 41.6*, NPY1 antag conf 42.3* and NPY2 antag ctr 52.6*.
COc1ccc2c(c1)C(C)=CC(C)(C)N2S(=O)(=O)c1ccc(C)cc1 was read as NPY-Y2 PAM-ag 7.3, RAM network inh 8.0, NPY-Y1 PAM-ag -1.2, WT yeast gro inh 45.2, NPY Y1 blocker 36.0*, NPY1 antag conf 18.1 and NPY2 antag ctr 15.3.
Screening Cc1ccc(NC(=O)CCn2cccc2)cc1C returned NPY-Y2 PAM-ag 6.0, RAM network inh 1.0, NPY Y2 blocker 1.2, NPY-Y1 PAM-ag 1.3, WT yeast gro inh 3.2 and NPY Y1 blocker 6.2.
`COc1ccc(C(=S)N2CCN(c3ccccc3Cl)CC2)cc1OC` gave NPY-Y2 PAM-ag -11.5 and NPY-Y1 PAM-ag -14.0.
Screening CCOC(=O)C1CCN(C(=O)c2ccc3c(c2)OCO3)CC1 returned NPY-Y2 PAM-ag -11.1, RAM network inh 1.7, NPY Y2 blocker 3.4, NPY-Y1 PAM-ag -1.9, WT yeast gro inh -8.3 and NPY Y1 blocker 7.0.

Source: PubChem (several laboratories)
